Reference: PMC5704914 (Biochemistry, 2017)

Test system: α11.2 AAs 1506-1871
Assay: Yeast two-hybrid interaction of α-actinin-1 fragments with α11.2 C-terminus
Type: binding, rabbit
Settings: α-actinin-1 prey in pGADT7; X-α-Gal
How it was run: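 Bait plasmids (α11.2 C-terminal fragments) and α-actinin-1 full-length or fragment prey (Gal4 activation domain, pGADT7) were co-transformed into Y2H Gold yeast. Co-transformants were selected on Leu−/Trp− plates with X-α-Gal, then colonies were replated onto Leu/Trp/His/Ade quadruple-dropout plates plus X-α-Gal to score interaction.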

B1: SR234EF: C-terminal four EF hands preceded by three spectrin repeats of α-actinin-1 (AAs 391-892) (protein)
chain: RLDHLAEKFRQKASIHEAWTDGKEAMLRQKDYETATLSEIKALLKKHEAFESDLAAHQDRVEQIAAIAQELNELDYYDSPSVNARCQKICDQWDNLGALTQKRREALERTEKLLETIDQLYLEYAKRAAPFNNWMEGAMEDLQDTFIVHTIEEIQGLTTAHEQFKATLPDADKERLAILGIHNEVSKIVQTYHVNMAGTNPYTTITPQEINGKWDHVRQLVPRRDQALTEEHARQQHNERLRKQFGAQANVIGPWIQTKMEEIGRISIEMHGTLEDQLSHLRQYEKSIVNYKPKIDQLEGDHQLIQEALIFDNKHTNYTMEHIRVGWEQLLTTIARTINEVENQILTRDAKGISQEQMNEFRASFNHFDRDHSGTLGPEEFKACLISLGYDIGNDPQGEAEFARIMSIVDPNRLGVVTFQAFIDFMSRETADTDTADQVMASFKILAGDKNYITMDELRRELPPDQAEYCIARMAPYTGPDSVPGALDYMSFSTALYGESDL
modifications: left off: Gal4 activation domain, end not stated, kept
  interaction of α-actinin-1 polypeptide with α11.2 AAs 1506-1871 (Y2H): consistently strong interaction readouts
